Measured values: ChEMBL document CHEMBL1128326, “N-acylated alpha-amino acids as novel oral delivery agents for proteins” (1995)

The molecules below were run against Serine protease 1 (Homo sapiens) (UniProt P07477) (assay: The compound was tested for inhibitory activity against trypsin, activity is expressed as %inhibition.). Details: concentration not given here.
Outline: (§1)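 Trypsin activity was taken from USP pancreatin at 1 mg/mL final, in 50 mM potassium phosphate pH 7.6 at 37 °C. Test compound was preincubated with enzyme for 10 min. The reaction was started with N-benzoyl-L-arginine p-nitroanilide (300 μM final), and p-nitroaniline formation was followed at 400 nm over 12 min. Percent inhibition was calculated at 12 min from reaction rates versus compound-free controls.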

Chain of Serine protease 1 (Homo sapiens) (P07477 whole entry): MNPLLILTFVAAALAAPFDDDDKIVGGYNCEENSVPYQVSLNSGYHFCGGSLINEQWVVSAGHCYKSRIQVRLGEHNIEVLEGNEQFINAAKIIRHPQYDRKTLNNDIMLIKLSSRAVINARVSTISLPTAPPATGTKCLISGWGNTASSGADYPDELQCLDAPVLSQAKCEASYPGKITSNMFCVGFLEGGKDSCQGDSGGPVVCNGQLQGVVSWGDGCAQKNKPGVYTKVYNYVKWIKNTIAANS

SMILES | inhibition
O=C(N[C@H](C(=O)O)c1ccccc1)C1CCCCC1 | 44%

These molecules were tested on Rattus norvegicus (assay: The compound was tested for oral delivery of calcitonin, activity is measured as reduction in serum calcium levels at 400 mg/kg and dose of calcitotin is 10 ug/kg). Details: not given.
Assay type: functional
Outline: (§2)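 Male Sprague-Dawley rats (125–150 g; groups of 6–7) were anesthetized with ketamine 44 mg/kg plus thiazine 0.5 mg/kg. They were given an aqueous pH 7.2 solution of compound with salmon calcitonin (400 mg/kg and 10 μg/kg) by oral gavage at 2 mL/kg. Control groups received calcitonin alone or compound alone. Tail-artery blood was sampled serially, and serum calcium was measured with a kit; results are % decrease, mean ± SE.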

SMILES | Ca2+ reduction
CC(C)C[C@H](NC(=O)c1ccc([N+](=O)[O-])cc1)C(=O)O | -11.8
CC(C)C[C@H](NC(=O)C1CCCCCC1)C(=O)O | -19.76
CC(C)C[C@H](NC(=O)C1CCCCC1)C(=O)O | -21.82
CC(C)C[C@H](NC(=O)CCC1CCCCC1)C(=O)O | -14.97
CC(C)C[C@H](NC(=O)C1CCC(C)CC1)C(=O)O (stereo partly drawn) | -15.52
CC(C)C[C@H](NC(=O)c1ccccc1[N+](=O)[O-])C(=O)O | -6.61
CC(C)C[C@H](NC(=O)C1CCCC(C)C1)C(=O)O (stereo partly drawn) | -13.69
CC(C)C[C@H](NC(=O)c1cccc([N+](=O)[O-])c1)C(=O)O | -14.5
CC(C)C[C@H](NC(=O)C1CCCCC1C)C(=O)O (stereo partly drawn) | -18.27
CC(C)C[C@H](NC(=O)c1ccccc1)C(=O)O | -12.9
CC(C)C[C@H](NC(=O)C1CCCCC1)C(=O)O.N=C(N)NCCC[C@H](NC(=O)C1CCCCC1)C(=O)O.O=C(N[C@@H](Cc1ccc(O)cc1)C(=O)O)C1CCCCC1 | -33.9
CC(C)C[C@@H](NC(=O)C1CCCCC1)C(=O)O | -18.32

These molecules were tested on Rattus norvegicus (assay: The compound was tested for oral delivery of interferon-alpha in rats.(compound dose=400 mg/kg; inf-alpha dose= 500 ug/kg)). Details: not given.

SMILES | Amount delivered
O=C(N[C@H](C(=O)O)c1ccccc1)C1CCCCC1 | 2598 pg/mL

What follows are molecules tested against Serine protease 1 (Homo sapiens) (UniProt P07477) (assay: The compound was tested for inhibitory activity against trypsin at 10 mg/mL). Details: not given.
Outline: as §1

SMILES | inhibition
CC(C)C[C@H](NC(=O)C1CCCCC1)C(=O)O | 39%

What follows are molecules tested on Rattus norvegicus (assay: The compound was tested for oral delivery of interferon-alpha in rats.(compound dose=400 mg/kg; inf-alpha dose= 250 ug/kg)). Details: not given.

SMILES | Amount delivered
O=C(N[C@H](C(=O)O)c1ccccc1)C1CCCCC1 | 434 pg/mL

Species: Rattus norvegicus
Test: The compound was tested for oral delivery of interferon-alpha in rats.
Details: not given

SMILES | Amount delivered
O=C(N[C@H](C(=O)O)c1ccccc1)C1CCCCC1 | 3808 pg/mL

What follows are molecules tested on Rattus norvegicus (assay: The compound was tested for oral delivery of interferon-alpha in rats.(compound dose=800 mg/kg; inf-alpha dose= 1 mg/kg)). Details: not given.

SMILES | Amount delivered
O=C(N[C@H](C(=O)O)c1ccccc1)c1ccccc1 | 8427 pg/mL
O=C(N[C@H](C(=O)O)c1ccccc1)C1CCCCCC1 | 4066 pg/mL
CCC(C)[C@H](NC(=O)C1CCCCC1)C(=O)O (stereo partly drawn) | 340 pg/mL
O=C(N[C@@H](Cc1ccc(O)cc1)C(=O)O)C1CCCCC1 | 3422 pg/mL
O=C(CCC1CCCCC1)N[C@H](C(=O)O)c1ccccc1 | 3026 pg/mL
N=C(N)NCCC[C@H](NC(=O)C1CCCCC1)C(=O)O | 2107 pg/mL
NC(=O)NCCC[C@H](NC(=O)C1CCCCC1)C(=O)O | 1922 pg/mL
O=C(N[C@H](C(=O)O)c1ccccc1)c1ccccc1O | 757 pg/mL
NCCCC[C@H](NC(=O)C1CCCCC1)C(=O)O | 3340 pg/mL
O=C(N[C@H](C(=O)O)c1ccccc1)C1CCCC1 | 4707 pg/mL
O=C(CC1CCCCC1)N[C@H](C(=O)O)c1ccccc1 | 6401 pg/mL
O=C(N[C@@H](Cc1ccccc1)C(=O)O)C1CCCCC1 | 611 pg/mL

Species: Rattus norvegicus
Test: The compound was tested for oral delivery of calcitonin, activity is measured as reduction in serum calcium levels.
Assay type: functional
Parameters: unit not given beside the values
Details: not given
Outline: as §2

SMILES | Ca2+ reduction
CC(C)C[C@H](NC(=O)C1CC1)C(=O)O | -3.87
CC(C)C[C@H](NC(=O)C1CCCC1)C(=O)O | -6.28
CC(C)C[C@H](NC(=O)C1CCCCC1C(=O)O)C(=O)O (stereo partly drawn) | -10.47
COc1cccc(C(=O)N[C@@H](CC(C)C)C(=O)O)c1 | -7.9
